# From PubChem
# T cell modulator – modulates CD8 T cell binding to vesicles; 330,000 tested, 0.068% active; response (vesicle binding), % at 7 µM; 2C CD8+ T cell-vesicle binding, flow cytometry; hits give low values;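 active means response, share of CD8 T cells binding vesicles, and their 90th percentile fluorescence all below set limits, cut at about 80% in these data, passing the limit was not always enough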;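 further: values below 100% mean blocked vesicle binding to the CD8+ T cells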
#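 System: murine 2C transgenic CD8+ T lymphocytes; also added: QL9-loaded Drosophila micro-vesicles; times: binding 1.5 h at 37 °C; measured by: flow cytometry, PE anti-B7-1 (FL2) versus Alexa647 anti-CD8 (FL8), PFA-fixed; control set: Peptide-free naked vesicles (low) and QL9 vesicles with 0.7% DMSO vehicle (high)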
# rCAG RNA binder – molecules binding r(CAG) RNA repeats; r(CAG) RNA repeat, TO-PRO-1 dye displacement fluorescence; inhibition, % at 3 µM; 370,000 tested, 1.3% active;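 active means inhibition above the plate cutoff, the mean of all test compounds on that plate plus 3 SD, cut at about 35% in these data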;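 further: 0% = DMSO alone and 100% = 100 µM mitoxantrone as full dye displacement; higher means more dye released from RNA so lower well fluorescence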
# Beta2AR agonist – human beta-2 adrenergic receptor agonism by FAP; P07550; Am2.2-beta2AR cells, FAP receptor internalization, flow cytometry; response, % (no concentration beside the values); 340,000 tested, 0.43% active; AID 504454;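 active means response above a set limit, near 3 SD of response in nonfluorescent compounds, cut at about 42% in these data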
# Target sequence (P07550 whole entry, looked up): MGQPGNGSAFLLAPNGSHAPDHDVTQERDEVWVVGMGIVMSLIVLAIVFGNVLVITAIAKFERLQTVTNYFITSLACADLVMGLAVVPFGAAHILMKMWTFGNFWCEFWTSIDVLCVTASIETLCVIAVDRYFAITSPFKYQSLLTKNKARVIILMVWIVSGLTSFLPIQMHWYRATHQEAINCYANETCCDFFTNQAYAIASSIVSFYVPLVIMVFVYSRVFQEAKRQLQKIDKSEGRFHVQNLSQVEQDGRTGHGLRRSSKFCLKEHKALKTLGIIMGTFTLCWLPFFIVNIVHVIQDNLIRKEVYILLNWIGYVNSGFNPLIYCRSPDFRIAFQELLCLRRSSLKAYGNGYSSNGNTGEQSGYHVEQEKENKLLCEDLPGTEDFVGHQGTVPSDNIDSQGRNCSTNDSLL
# Exocytosis inh – blocks lytic granule exocytosis | TALL-104 LAMP-1 surface exposure, flow cytometry; cells stimulated with thapsigargin and PMA | inhibition, % at 10 µM | 360,000 tested, 0.66% active | AID 651702;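 active means inhibition above about 55%, limit read from the data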
# V-ATPase pHluor – yeast V-ATPase proton transport regulation by pHLuorin; response, % at 10 µM; 350,000 tested, 0.37% active; S. cerevisiae, pHLuorin cytosolic pH fluorescence; AID 504577; in the data active means response mostly above about 7.3%, no sharp cut-off; inactive means mostly below about 5.4%; further: actives read high
# MPTP inh – permeability transition pore inhibition. isolated mouse mitochondria, Ca2+ swelling absorbance, 30 min. inhibition, % at 10 µM. 360,000 tested, 1.4% active. AID 602449;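 active means inhibition of 50% or more, scaled per plate between neutral and stimulator controls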;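 further: 0% = DMSO wells given calcium and 100% = 1 mM EGTA wells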
# MPTP counter – Rhodamine 123 counter-screen of mitochondrial pore hits | shares compounds with MPTP inh | isolated mitochondria, membrane potential, Rhodamine 123 fluorescence | inhibition, % at 10 µM | 5,000 tested, 78% active | AID 624504; in the data active means inhibition above about 22%;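 further: 0% = DMSO vehicle and 100% = positive control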
# MPTP swell DR – MPTP inhibition, dose response swelling confirmation | shares compounds with MPTP inh | isolated mitochondria swelling, absorbance | IC50, µM | 780 tested, 58% active | AID 651561; in the data active means IC50 below about 20 µM
# MPTP counter DR – counter-screen for mitochondrial permeability transition pore inhibitors, dose response. shares compounds with MPTP inh. isolated mitochondria counterscreen, fluorescence read-out. IC50, µM. 780 tested, 49% active. AID 651564; in the data active means IC50 below about 80 µM
# * = called active by the depositor; i = inactive; . = not tested or not shown. Compounds with a hit are over-represented: about 3.8% of the library has one in this group of screens.
SMILES,T cell modulator,rCAG RNA binder,Beta2AR agonist,Exocytosis inh,V-ATPase pHluor,MPTP inh,MPTP counter,others
CCN(CC)S(=O)(=O)c1cccc(NC(=O)CNc2cccc(S(=O)(=O)N3CCOCC3)c2)c1,162.3,.,-7.5,-10.0,3.5,72.4*,97.2*,
O=C(CNc1ccc(C(F)(F)F)cc1)Nc1cccc(S(=O)(=O)N2CCCCC2)c1,.,6.7,.,6.7,5.2,65.6*,90.0*,
Clc1ccc(C2Nc3cccc4cccc(c34)N2)cc1,563.6,7.1,6.3,16.2,-5.8,4.2,.,
CC(C)(C#CCN1CCCCC1)OCCOC(c1ccccc1)c1ccccc1,563.2,-8.0,7.1,3.4,-5.1,77.0*,11.8,MPTP swell DR=19.9*;MPTP counter DR=20.4*
COCCCN1C(=O)[C@H](CC(=O)NCCc2ccccc2OC)[C@]2(C(=O)OC)CCCCC=C12,.,2.2,.,.,.,.,.,
CC(C)(C)c1nnc(NC(=O)Nc2ccc(Cl)cc2)s1,274.8,32.6,7.1,-0.4,-0.3,58.0*,85.6*,
Cc1ccc(OCCSCc2nnc(NC(=O)Nc3cccc(Cl)c3)s2)cc1,151.4,10.7,3.6,-5.1,-1.3,93.2*,84.7*,
O=C(CN1CCCc2ccccc21)N/N=C/c1ccccc1,109.1,6.0,-7.8,0.7,0.3,0.7,.,
N#C/C(C(=O)NCc1ccccc1)=C1/N=C(NC(=O)c2ccco2)c2ccccc21,281.3,-0.1,6.8,24.6,0.8,10.9,.,
Cc1nc2ccccc2n1Cc1ccccc1Br,348.5,-0.2,-14.1,-15.1,-0.3,73.1*,80.9*,
CCOC(=O)[C@@]12CCCC3=C1N(CCC3)C(=O)[C@H]2CC(=O)NCc1cccs1,.,0.7,.,.,.,.,.,
O=C(Nc1ccc(Cl)c(Cl)c1)Nc1cc(C(=O)N2CCOCC2)ccc1N1CCCCC1,538.7,0.2,0.0,-0.9,0.8,94.6*,-2.1,MPTP swell DR=18.2*;MPTP counter DR=<2.5*
COc1ccc(CNc2nc(S(=O)(=O)c3ccccc3)c(Cl)s2)cc1OC,317.2,1.9,4.1,18.6,6.3,81.8*,64.0*,
O=[N+]([O-])c1ccc(C=NNc2ccccc2)cc1,.,3.2,-15.1,1.0,2.1,45.6,.,
CC(=O)N1CCc2cc(S(=O)(=O)NCCC3=CCCCC3)ccc21,579.9,0.5,-7.4,-5.0,-1.3,61.1*,81.7*,
CC1(O)CC(c2ccc(Cl)cc2)=NN1C(=O)c1ccc(Cl)cc1 (configuration not stated),195.2,3.0,6.0,6.0,1.7,68.2*,88.4*,
COc1ccc(CC(=O)Nc2cccc(-c3cn4ccccc4n3)c2)cc1,256.3,4.1,-5.1,-2.4,-0.7,-1.6,.,
O=C(N[C@H](Cc1ccccc1)C(=O)N1CCN(c2ncccn2)CC1)[C@H]1O[C@@H](n2ccc(=O)[nH]c2=O)[C@H](O)[C@@H]1O,.,-1.0,.,.,.,.,.,
CCCC(=O)OC12CCCN(C1)/C(=C/c1ccc(C#N)cc1)C2 (configuration not stated),.,3.6,.,.,.,.,.,
CCCCCCCCN1C(=O)[C@@H](CC(=O)NCCCN2CCCC2=O)C[C@@]2(C(=O)OC)C1=C[C@H](C(C)(C)C)O[C@@H]2C,.,3.9,.,.,.,.,.,
CCN(CC)S(=O)(=O)c1ccc(C)c(NC(=S)Nc2cccc(S(=O)(=O)N3CCCCCC3)c2)c1,401.9,7.4,-1.2,-2.7,-3.1,75.7*,78.4*,
COC(=O)[C@]12C[C@H](CC(=O)N3CCCC3)C(=O)N(Cc3cccc4ccccc34)C1=C[C@H](C(C)(C)C)O[C@@H]2C,.,2.5,.,.,.,.,.,
CCCCCCc1cc2cc(S(=O)(=O)c3ccc(Cl)cc3)c(=O)oc2cc1O,294.0,16.7,5.5,-5.0,-3.8,100.8*,94.4*,
Cc1sc2ncnc(NCC3COc4ccccc4O3)c2c1C (configuration not stated),180.7,-4.3,-2.0,6.3,-1.4,100.4*,94.6*,
O=C(Cc1ccc(Cl)cc1)Nc1ccncc1,452.8,-3.1,-3.3,-0.7,2.8,57.6*,15.5,MPTP swell DR=i;MPTP counter DR=41.3*
C=CCn1c(SCc2ccc(C(=O)O)cc2)nc2sc(C)c(C)c2c1=O,505.7,28.9,11.1,0.2,1.2,2.2,.,
